From PMC7340344 (Journal of medicinal chemistry, 2020)
Counter-ions that a name gives are not always drawn.

molecular target: LSD1 (Homo sapiens, UniProt O60341); assay: Inhibition of LSD1; assay type: biochemical; settings: not given

Compound | inhibition of LSD1 activity at 50 μM
CC(C)(C)c1ccc(-c2cc(C(=O)NCC3CCNCC3)sc2-c2ccc(C(C)(C)C)cc2)cc1 [Compound 1, 4,5-bis(4-(tert-Butyl)phenyl)-N-(piperidin-4-ylmethyl)thiophene-2-carboxamide hydrochloride] | did not significantly inhibit

tested on: Kasumi-1 leukemia cells; assay: Western blot of cellular histone acetylation; assay type: cell-based; settings: Kasumi-1 cells, 12h, 5 and 10 μM
Outline: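 Kasumi-1 cells (10^6/well) were exposed to test compound at 0, 5 and 10 μM for 12 h. Total histones were extracted by kit, and 2 μg per lane were separated by SDS-PAGE and transferred to PVDF. Blots were probed with antibodies to H3K9Ac, H3K18Ac, H3K27Ac and total H3, then with an anti-rabbit IgG secondary.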

Compound | cellular acetylation of histone H3K9, H3K18 and H3K27
NCc1ccc(-c2cc(CNCC3CCNCC3)sc2-c2ccc(CN)cc2)cc1 [Compound 28, ((5-(((Piperidin-4-ylmethyl)amino)methyl)thiophene-2,3-diyl)bis(4,1-phenylene))dimethanamine hydrochloride] | no significant activity

molecular target: T1, p300 HAT and histone H4 (Homo sapiens, UniProt Q09472); assay: Alpha assay, binding between p300 HAT and histone H4 peptide; settings: not given
T1 sequence (Q09472 1287-1663 limits assumed): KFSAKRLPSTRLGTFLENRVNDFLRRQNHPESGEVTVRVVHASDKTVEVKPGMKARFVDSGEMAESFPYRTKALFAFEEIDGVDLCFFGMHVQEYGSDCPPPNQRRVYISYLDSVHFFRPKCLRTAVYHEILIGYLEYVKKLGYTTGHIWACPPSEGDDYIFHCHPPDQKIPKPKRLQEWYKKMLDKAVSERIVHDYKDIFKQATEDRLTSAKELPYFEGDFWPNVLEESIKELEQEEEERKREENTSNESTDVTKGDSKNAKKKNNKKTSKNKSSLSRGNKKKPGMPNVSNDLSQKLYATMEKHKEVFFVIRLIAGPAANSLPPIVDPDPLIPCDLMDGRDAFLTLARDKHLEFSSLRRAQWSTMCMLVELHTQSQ

Compound | effect on binding between p300 HAT and histone H4 (in words)
NCc1ccc(-c2cc(CNCC3CCNCC3)sc2-c2ccc(CN)cc2)cc1 [Compound 28, ((5-(((Piperidin-4-ylmethyl)amino)methyl)thiophene-2,3-diyl)bis(4,1-phenylene))dimethanamine hydrochloride] | not interfered

molecular target: T2, HAT domain of human p300 (Homo sapiens, UniProt Q09472); assay: Inhibition of p300-HAT; assay type: biochemical; settings: not given
T2 sequence (Q09472 1195-1673): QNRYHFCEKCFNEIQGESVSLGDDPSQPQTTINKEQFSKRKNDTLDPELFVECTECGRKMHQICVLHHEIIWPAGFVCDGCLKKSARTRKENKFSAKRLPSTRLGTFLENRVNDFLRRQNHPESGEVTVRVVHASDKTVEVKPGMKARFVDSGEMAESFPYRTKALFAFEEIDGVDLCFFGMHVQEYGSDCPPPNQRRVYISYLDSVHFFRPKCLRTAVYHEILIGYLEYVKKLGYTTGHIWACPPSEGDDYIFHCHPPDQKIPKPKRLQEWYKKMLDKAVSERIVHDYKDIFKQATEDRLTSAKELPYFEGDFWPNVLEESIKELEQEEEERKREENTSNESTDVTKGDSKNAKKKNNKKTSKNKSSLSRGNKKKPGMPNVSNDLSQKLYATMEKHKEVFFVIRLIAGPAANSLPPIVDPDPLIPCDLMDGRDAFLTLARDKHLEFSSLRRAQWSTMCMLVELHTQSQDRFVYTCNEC

Compound | IC50
CC(C)(C)c1ccc(-c2cc(CNCC3CCNCC3)oc2-c2ccc(C(C)(C)C)cc2)cc1 [Compound 34, 1-(4,5-bis(4-(tert-Butyl)phenyl)furan-2-yl)-N-(piperidin-4-ylmethyl)methanamine hydrochloride] | 4.9 µM
c1cc(-c2ccc(-c3cc(CNCC4CCNCC4)oc3-c3ccc(-c4ccoc4)cc3)cc2)co1 [Compound 35, 1-(4,5-bis(4-(Furan-3-yl)phenyl)furan-2-yl)-N-(piperidin-4-ylmethyl)methanamine hydrochloride] | 3 µM

same assay, conditions: ratio of p300 HAT IC50 to that of compound 12

Compound | activity reduction as compared to 12
CC(C)(C)c1ccc(-c2cc(CNC3CCNCC3)sc2-c2ccc(C(C)(C)C)cc2)cc1 [Compound 14, N-((4,5-bis(4-(tert-Butyl)phenyl)thiophen-2-yl)methyl)piperidin-4-amine hydrochloride] | ~ 8 fold
CC(C)(C)c1ccc(-c2sc(CNCC3CCNCC3)c(Br)c2-c2ccc(C(C)(C)C)cc2)cc1 [Compound 33, 1-(3-Bromo-4,5-bis(4-(tert-butyl)phenyl)thiophen-2-yl)-N-(piperidin-4-ylmethyl)methanamine hydrochloride] | ~ 3 fold
CC(C)(C)c1ccc(-c2nc(CNCC3CCNCC3)sc2-c2ccc(C(C)(C)C)cc2)cc1 [Compound 37, 1-(4,5-bis(4-(tert-Butyl)phenyl)thiazol-2-yl)-N-(piperidin-4-ylmethyl)methanamine hydrochloride] | more than 13 fold
CC(C)(C)c1ccc(-c2cc(CNCC3CCNCC3)sc2-c2ccc(CN)cc2)cc1 [Compound 26, 1-(5-(4-(Aminomethyl)phenyl)-4-(4-(tert-butyl)phenyl)thiophen-2-yl)-N-(piperidin-4-ylmethyl)methanamine hydrochloride] | ~ 3 fold
CC(C)(C)c1ccc(-c2cc(CNCCC3CCNCC3)sc2-c2ccc(C(C)(C)C)cc2)cc1 [Compound 15, N-((4,5-bis(4-(tert-Butyl)phenyl)thiophen-2-yl)methyl)-2-(piperidin-4-yl)ethanamine hydrochloride] | ~3 fold

same assay, conditions: read-out: % inhibition at 10 μM, compound at 10 μM

Compound | inhibition at 10 µM
CC(C)(C)c1ccc(-c2sc(C(=O)NCC3CCNCC3)cc2-c2ccoc2)cc1 [Compound 8, 5-(4-(tert-Butyl)phenyl)-4-(furan-3-yl)-N-(piperidin-4-ylmethyl)thiophene-2-carboxamide hydrochloride] | ~30%
CC(C)(C)c1ccc(-c2sc(C(=O)NCC3CCNCC3)cc2-c2cccnc2)cc1 [Compound 9, 5-(4-(tert-Butyl)phenyl)-N-(piperidin-4-ylmethyl)-4-(pyridin-3-yl)thiophene-2-carboxamide hydrochloride] | ~30%

same assay, conditions: removal of the carbonyl group

Compound | activity reduction as compared to 3
COc1ccc(-c2ccc(-c3cc(CNCC4CCNCC4)sc3-c3ccc(-c4ccc(OC)cc4)cc3)cc2)cc1 [Compound 10, 1-(4,5-bis(4’-Methoxy-[1,1’-biphenyl]-4-yl)thiophen-2-yl)-N-(piperidin-4-ylmethyl)methanamine hydrochloride] | ~ 50%

same assay, conditions: tested up to 10 μM

Compound | inhibitory activity against p300 HAT (in words)
CC(C)(C)c1ccc(-c2sc(C(=O)NCC3CCNCC3)cc2-c2ccc(CN3CCNCC3)cc2)cc1 [Compound 7, 5-(4-(tert-Butyl)phenyl)-4-(4-(piperazin-1-ylmethyl)phenyl)-N-(piperidin-4-ylmethyl)thiophene-2-carboxamide hydrochloride] | almost inactive
c1ccc(-c2cccc(-c3cc(CNCC4CCNCC4)sc3-c3cccc(-c4ccccc4)c3)c2)cc1 [Compound 32, 1-(4,5-di([1,1’-Biphenyl]-3-yl)thiophen-2-yl)-N-(piperidin-4-ylmethyl)methanamine hydrochloride] | Lack of inhibition
CC(C)(C)c1ccc(-c2sc(CNCC3CCNCC3)cc2-c2ccc(CN)cc2)cc1 [Compound 27, 1-(4-(4-(Aminomethyl)phenyl)-5-(4-(tert-butyl)phenyl)thiophen-2-yl)-N-(piperidin-4-ylmethyl)-methanamine hydrochloride] | major activity loss
COc1ccc(-c2cc(CNCC3CCNCC3)sc2-c2ccc(OC)c(OC)c2)cc1OC [Compound 31, 1-(4,5-bis(3,4-Dimethoxyphenyl)thiophen-2-yl)-N-(piperidin-4-ylmethyl)methanamine hydrochloride] | Lack of inhibition
CC(C)(C)c1ccc(-c2cc(COCC3CCNCC3)sc2-c2ccc(C(C)(C)C)cc2)cc1 [Compound 13, 4-(((4,5-bis(4-(tert-Butyl)phenyl)thiophen-2-yl)methoxy)methyl)piperidine hydrochloride] | complete loss of inhibitory activity
OCc1ccc(-c2cc(CNCC3CCNCC3)sc2-c2ccc(CO)cc2)cc1 [Compound 29, ((5-(((Piperidin-4-ylmethyl)amino)methyl)thiophene-2,3-diyl)bis(4,1-phenylene))dimethanol hydrochloride] | weak inhibitor
N-((5,6-bis(4-(Furan-3-yl)phenyl)pyrazin-2-yl)methyl)piperidin-4-amine hydrochloride [Compound 40] | significantly less active than its thiophene analog 11
CC(C)(C)c1ccc(-c2cc(CN3CCNCC3)sc2-c2ccc(C(C)(C)C)cc2)cc1 [Compound 18, 1-((4,5-bis(4-(tert-Butyl)phenyl)thiophen-2-yl)methyl)piperazine hydrochloride] | Loss of activity
CCCCc1ccc(-c2cc(CNCC3CCNCC3)sc2-c2ccc(CCCC)cc2)cc1 [Compound 23, 1-(4,5-bis(4-Butylphenyl)thiophen-2-yl)-N-(piperidin-4-ylmethyl)methanamine hydrochloride] | Loss of activity
NCc1ccc(-c2cc(CNCC3CCNCC3)sc2-c2ccc(CN)cc2)cc1 [Compound 28, ((5-(((Piperidin-4-ylmethyl)amino)methyl)thiophene-2,3-diyl)bis(4,1-phenylene))dimethanamine hydrochloride] | inactive
c1cc(-c2cc(CNCC3CCNCC3)sc2-c2ccoc2)co1 [Compound 30, 1-(4,5-di(Furan-3-yl)thiophen-2-yl)-N-(piperidin-4-ylmethyl)methanamine hydrochloride] | very low activity
CC(C)(C)c1ccc(-c2csc(CNCC3CCNCC3)n2)cc1 [Compound 38, 1-(4-(4-(tert-Butyl)phenyl)thiazol-2-yl)-N-(piperidin-4-ylmethyl)methanamine hydrochloride] | Loss of activity
CC(C)(C)c1ccc(-c2csc(C(=O)NCC3CCNCC3)n2)cc1 [Compound 39, 4-(4-(tert-Butyl)phenyl)-N-(piperidin-4-ylmethyl)thiazole-2-carboxamide hydrochloride] | Loss of activity
CC(C)(C)c1ccc(-c2cc(CN3CCOCC3)sc2-c2ccc(C(C)(C)C)cc2)cc1 [Compound 19, 4-((4,5-bis(4-(tert-Butyl)phenyl)thiophen-2-yl)methyl)morpholine hydrochloride] | Loss of activity
